The record followed here is ChEMBL document CHEMBL1127058, “The synthesis and biochemical pharmacology of enantiomerically pure methylated oxotremorine derivatives” (J Med Chem, 1993).

Several values for one entry are separate records, joined by “and”; a condition that tells them apart may be missing. Identical values can stand only once. Some results are limits rather than exact numbers.

Assay [1] concerns the target T1, Muscarinic acetylcholine receptor M2 (Rattus norvegicus, UniProt P10980).
T1 sequence (P10980 whole entry): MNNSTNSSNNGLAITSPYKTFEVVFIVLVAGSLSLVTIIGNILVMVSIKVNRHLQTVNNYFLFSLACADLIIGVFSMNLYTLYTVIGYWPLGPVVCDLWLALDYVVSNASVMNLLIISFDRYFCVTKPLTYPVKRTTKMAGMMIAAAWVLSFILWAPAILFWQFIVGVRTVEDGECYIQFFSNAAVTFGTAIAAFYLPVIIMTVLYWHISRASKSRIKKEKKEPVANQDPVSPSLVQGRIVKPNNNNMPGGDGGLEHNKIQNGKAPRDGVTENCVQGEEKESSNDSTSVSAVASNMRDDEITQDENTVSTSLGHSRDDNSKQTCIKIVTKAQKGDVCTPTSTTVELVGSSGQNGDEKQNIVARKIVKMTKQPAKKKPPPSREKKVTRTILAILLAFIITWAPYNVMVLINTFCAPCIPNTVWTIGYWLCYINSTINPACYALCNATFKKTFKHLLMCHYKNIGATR
Kind of assay: Binding affinity at [3H]CD radiolabeled muscarinic M2 receptor in rat cortex. The assay is classed as tissue-based. Put shortly: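 Rat cortex (male Wistar, 200–250 g) homogenized in ice-cold 10 mM Na/K phosphate, pH 7.4, diluted 1:300; ~0.75 mg protein per 2.0 mL. [3H]CD 1 nM, 120 min at 25 °C. Filtration onto PEI-soaked GF/B filters, scintillation counting; Ki from one-site competitive fit.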

The target of assay [2] is T1, Muscarinic acetylcholine receptor M2. Kind of assay: Binding affinity at [3H]QNB and GppNHp radiolabeled muscarinic M2 receptor in rat heart. The method, boiled down:
(§1)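 Washed rat heart membranes (male Wistar; 4800g pellet, 1:750, 0.15–0.2 mg protein/2.0 mL) in 10 mM NaKPB pH 7.4 with Gpp(NH)p 10 μM final. Filter binding, scintillation counting; apparent Ki from one-site fit.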

Assay [3] has the same target. Kind of assay: Binding affinity at [3H]QNB radiolabeled muscarinic M2 receptor in rat cortex. The assay is classed as tissue-based. The method, boiled down:
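Cortex from male Wistar rats homogenized in 10 mM NaKPB pH 7.4, diluted 1:3000 (~0.1 mg protein/2.0 mL).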

Assay [4] has the same target. Put plainly: Binding affinity at [3H]QNB radiolabeled muscarinic M2 receptor in rat heart. Put shortly:
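Rat heart (male Wistar) minced and Polytron-homogenized in 10 mM NaKPB pH 7.4, spun 4800g 15 min 4 °C, resuspended, gauze-filtered, diluted 1:750 (0.15–0.2 mg protein/2.0 mL). Filtration, scintillation; one-site Ki.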

The target in assay [5] is T2, Muscarinic acetylcholine receptor M1 (Rattus norvegicus, UniProt P08482).
T2 sequence (P08482 whole entry): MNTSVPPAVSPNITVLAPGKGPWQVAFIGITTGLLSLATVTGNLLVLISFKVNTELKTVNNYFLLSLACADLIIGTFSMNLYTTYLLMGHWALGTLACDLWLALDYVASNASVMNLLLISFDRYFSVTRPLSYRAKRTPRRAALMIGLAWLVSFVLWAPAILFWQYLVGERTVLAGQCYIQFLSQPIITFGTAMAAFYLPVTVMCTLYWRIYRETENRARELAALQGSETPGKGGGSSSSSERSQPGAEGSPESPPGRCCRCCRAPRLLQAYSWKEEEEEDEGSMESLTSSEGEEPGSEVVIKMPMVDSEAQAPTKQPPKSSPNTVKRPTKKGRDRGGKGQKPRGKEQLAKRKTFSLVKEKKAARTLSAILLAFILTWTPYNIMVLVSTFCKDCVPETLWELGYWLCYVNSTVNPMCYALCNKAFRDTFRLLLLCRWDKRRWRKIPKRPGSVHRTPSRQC
Kind of assay: Binding affinity at [3H]PZ radiolabeled muscarinic M1 receptor in rat cortex. The assay is classed as tissue-based. Put shortly:
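Male Wistar rat cerebral cortex homogenate in ice-cold 10 mM NaKPB pH 7.4, diluted 1:400 (~0.55 mg protein/2.0 mL). [3H]PZ 0.1 nM, 60 min at 25 °C. Filtered on PEI-treated GF/B, scintillation read; apparent Ki by one-site nonlinear regression; one or two determinations.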

Assay [6] has as its target T3, Muscarinic acetylcholine receptor M2 (Rattus norvegicus) (UniProt P10980).
T3 sequence (whole entry): T1 sequence (P10980 whole entry)
Kind of assay: Relative [3H]QNB and [3H]-CD binding to muscarinic M2 receptor.

Assay [7] has as its target T1, Muscarinic acetylcholine receptor M2. Put plainly: Tested for binding affinity to [3H]QNB and GppNHp radiolabeled muscarinic M2 receptor in rat heart. The method, boiled down:
as §1

Assay [8] addresses Muscarinic receptor M1 and M2 (Rattus norvegicus) (UniProt P08482+P10980). Kind of assay: Ratio of [3H]QNB+GppNHp/[3H]-QNB. The assay is classed as protein assay.
The nature of assay [9]: Ratio of [3H]QNB+GppNHp/[3H]-PZ was determined.
A short description of assay [10]: Ratio of [3H]QNB+/[3H]-PZ was determined.

A word on the Ki: it is the equilibrium dissociation constant of an inhibitor or competing ligand from its target. Lower therefore signals higher affinity.

In the case of `CC1CCN(CC#CCN(C)C)C1=O` (centres undefined), the Ki in assay [1] is 0.26 µM; in assay [2], 13 µM; in assay [3], 22 µM; in assay [4], 1.3 µM; in assay [5], 212 µM. Also, the Ratio in assay [6] was 85.
Consider `C[C@H]1CC(=O)N(CC#CC[N+](C)(C)C)C1`, for which the Ki in assay [1] is 0.45 µM; in assay [7], > 100 µM; in assay [3], > 100 µM; in [4], 1.9 µM; in [5], 108 µM. Besides, the Ratio in assay [8] came to 0.23.
Regarding `CC(=O)N(C)C(C)C#CCN1CCCC1` (centres undefined), the Ki in assay [1] is 0.004 µM; in assay [7], 0.18 µM; in assay [3] it was 0.08 µM; in [4], 0.07 µM; in [5] it was 0.04 µM. Besides, the Ratio in assay [8] was 2.5 and 5.1 and 1.8; in assay [6], 19.5.
Consider `C[C@@H]1CC(=O)N(CC#CCN(C)C)C1`, for which the Ki is > 10 µM in assay [1]; > 100 µM in assay [2]; > 1000 µM in [3]; > 100 µM in assay [4]; > 100 µM in [5]. For the same molecule, in assay [8], the Ratio was > 100.
Take `C[C@@H]1CC(=O)N(CC#CCN2CCCC2)C1`: the Ki in assay [1] amounted to 2.5 µM; in assay [2] it was 27 µM; in assay [3], 4.7 µM; in assay [4], 13 µM; in [5] it was 1.3 µM. For the same molecule, the values for the Ratio in assay [9], in assay [8] and in assay [6] were 21, 2 and 1.9, respectively.
With `C[C@H]1CC(=O)N(CC#CCN(C)C)C1`, the Ki in assay [1] was > 10 µM; in assay [2] it was > 100 µM; in assay [3], 150 µM; in [4], > 100 µM; in assay [5] it was 15 µM. In assay [8], the Ratio is > 100.
Take `CN(C)CC#CCN1CCCC1=O`: the Ki in assay [1] worked out at 0.0063 µM; in assay [2], 1.6 µM; in [3], 2.9 µM; in [4], 0.07 µM; in assay [5], 6.8 µM. In addition, the Ratio in [6] turned out to be 460.
Regarding `O=C1CCCN1CC#CCN1CCCCC1`, the Ki in assay [1] was found to be 0.056 µM; in [2], 0.35 µM; in assay [3], 0.12 µM; in assay [4] it was 0.07 µM; in assay [5], 0.13 µM. In addition, the Ratio came to 0.54 in assay [10], 2.7 in assay [9], 5 in assay [8] and 2.2 in assay [6].
For the molecule `C[N+](C)(C)CC#CCN1CCCC1=O` [OXOTREMORINE METHIODIDE], the Ki in assay [1] is 0.00078 µM; in assay [2] it was 1.5 µM; in [3] it was 0.91 µM; in assay [4] it was 0.06 µM; in assay [5], 1.2 µM. In assay [6], the Ratio amounted to 1200.
On to `C[C@@H]1CCN(CC#CCN(C)C)C1=O`, for which the Ki in [1] amounted to 0.071 µM; in [2], 9.3 µM; in [3], 8.9 µM; in [4], 0.24 µM; in assay [5] it was 6.8 µM. Besides, the Ratio in assay [6] was found to be 125.
In the case of `C[C@@H]1CCN(CC#CCN2CCCC2)C1=O`, the Ki was determined as 0.023 µM in [1]; 0.43 µM in assay [2]; 0.43 µM in assay [3]; 0.09 µM in [4]; 0.25 µM in assay [5]. Also, the Ratio in assay [6] was determined as 19.
On to `C[C@H]1CC(=O)N(CC#CCN2CCCC2)C1`, for which the Ki in assay [1] worked out at 1.5 µM; in assay [2], 6 µM; in assay [3], 2.3 µM; in assay [4], 3.8 µM; in assay [5], 0.51 µM. In addition, the Ratio in assay [6] turned out to be 1.6.
As for `C[C@H]1CCN(CC#CCN2CCCC2)C1=O`, the Ki is 0.055 µM in assay [1]; 3.3 µM in [2]; 2.9 µM in [3]; 0.11 µM in assay [4]; 2.2 µM in assay [5]. For the same molecule, the results for the Ratio in [9] and in [8] were 1.5 and 32, respectively.
For `O=C1CCCN1CC#CCN1CCCC1` [OXOTREMORINE], the Ki was 0.0005 µM in assay [1]; 0.16 µM in [2]; 0.06 µM in assay [3]; 0.005 µM in [4]; 0.12 µM in [5].
`CC1CCN(CC#CCN2CCCC2)C1=O` (centres undefined): the Ki in assay [1] stood at 0.015 µM; in assay [2], 1.1 µM; in assay [3], 0.71 µM; in assay [4] it was 0.08 µM; in [5], 0.29 µM. In addition, the Ratio in assay [6] was determined as 48.
As to `C[C@@H]1CC(=O)N(CC#CC[N+](C)(C)C)C1`, the Ki is 0.98 µM in [1]; 52 µM in [2]; > 100 µM in assay [3]; 21 µM in [4]; > 109 µM in assay [5]. The Ratio in [9] came out at 5.7; in [8] it was 2.4.
As for `C[C@H]1CCN(CC#CCN(C)C)C1=O`, the Ki is 0.63 µM in assay [1]; 30 µM in assay [2]; > 100 µM in assay [3]; 21 µM in assay [4]; 1080 µM in [5]. In assay [8], the Ratio is 1.4.
